The test system of data set [1] is DC3F/ADR. Put plainly: Binding affinity to p-glycoprotein in chinese hamster DC3F/ADR cells assessed as increase in basal activity at 0.5 uM after 30 mins by spectrophotometric method relative to control. The settings on record: Cricetulus griseus. Type of data set: cell-based. Summed up: (§1)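 P-gp membrane vesicles from resistant DC-3F/ADX cells; basal MgATP hydrolysis tracked by PK/LDH-coupled NADH depletion (PEP, NADH) at 340 nm, with non-specific ATPase inhibitor in basal wells. Plate preincubated 30 min at 37 °C; vesicles 5 min, compound 5 min, then MgATP 20 min at 37 °C; read, re-read after 20 min. Triplicate; ≥30% basal change taken as interaction.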

Data set [2] concerns DC3F/ADR. Put plainly: Binding affinity to p-glycoprotein in chinese hamster DC3F/ADR cells assessed as increase in basal activity at 5 uM after 30 mins by spectrophotometric method relative to control. It counts as cell-based. The settings on record: Cricetulus griseus. The essentials: as §1
A short description of data set [3]: Binding affinity to Mg2+ ion in HEPES buffer at pH 7.2. It counts as physicochemical.
Data set [4] deals with DC3F/ADR. Put plainly: Binding affinity to p-glycoprotein in chinese hamster DC3F/ADR cells assessed as increase in basal activity at 0.05 uM after 30 mins by spectrophotometric method relative to control. It counts as cell-based. The settings on record: Cricetulus griseus. Summed up: as §1

Consider `COc1ccccc1NC=C1C(=O)N(C)C(=O)N(C)C1=O`, for which the Activity in the data set with DC3F/ADR [1] came to 95%; in the data set with DC3F/ADR [2], 123%; in the data set on DC3F/ADR [4], 53%. Besides, the Ka in data set [3] is listed as 5.79 ×10⁵ /M.
Take `CN1C(=O)C(=C(/C=C/c2ccccc2)NNC(/C=C/c2ccccc2)=C2C(=O)N(C)C(=O)N(C)C2=O)C(=O)N(C)C1=O`: the Activity is 69% in the data set on DC3F/ADR [1], 200% in the data set on DC3F/ADR [2] and 33% in the data set on DC3F/ADR [4]. Moreover, the Ka in data set [3] is 4.82 ×10⁵ /M.
For `CN1C(=O)C(=CNc2ccccc2C(=O)O)C(=O)N(C)C1=O` the same measures were 83%, 100%, 35% and 3.6 ×10⁶ /M.
For `CN1C(=O)C(=CNc2ccccc2N)C(=O)N(C)C1=O` the same measures were 102%, 166%, 33% and 7.06 ×10⁵ /M.
For `CN1C(=O)C(=CNc2ccccc2[N+](=O)[O-])C(=O)N(C)C1=O` the same measures were 99%, 141%, 51% and 1.4 ×10⁵ /M.
For `CN1C(=O)C(=CNc2cccc(N)n2)C(=O)N(C)C1=O`, the Activity in the data set on DC3F/ADR [1] worked out at 81%; with DC3F/ADR [2], 92%; in the data set on DC3F/ADR [4], 44%. Moreover, in data set [3], the Ka came out at 2.57 ×10⁵ /M.
The like results for `CN1C(=O)C(=C(/C=C/c2ccccc2)Nc2ccccc2N)C(=O)N(C)C1=O` were, in that order, 112%, 133%, 44% and 2.7 ×10⁴ /M.
For `CN1C(=O)C(=C(NNC(=C2C(=O)N(C)C(=O)N(C)C2=O)c2ccccc2)c2ccccc2)C(=O)N(C)C1=O` the same measures were 100%, 166%, 66% and 1.11 ×10⁶ /M.
On to `CN1C(=O)C(=CNCc2ccccn2)C(=O)N(C)C1=O`, for which the Activity with DC3F/ADR [1] was found to be 75%; in the data set with DC3F/ADR [2], 98%; in the data set on DC3F/ADR [4], 63%. Besides, the Ka in data set [3] came out at 3.2 ×10⁵ /M.
For `CN1C(=O)C(=CNc2cc(C(=O)O)ccc2C(=O)O)C(=O)N(C)C1=O` the same measures were 80%, 146%, 57% and 7.46 ×10⁵ /M.
The like results for `CN1C(=O)C(=C(/C=C/c2ccccc2)NCCNC(/C=C/c2ccccc2)=C2C(=O)N(C)C(=O)N(C)C2=O)C(=O)N(C)C1=O` were, in that order, 166%, 66%, 100% and 5.84 ×10⁵ /M.
On to `CN1C(=O)C(=CNCCNC=C2C(=O)N(C)C(=O)N(C)C2=O)C(=O)N(C)C1=O`, for which the Activity came to 71% in the data set on DC3F/ADR [1], 134% in the data set on DC3F/ADR [2] and 66% in the data set with DC3F/ADR [4]. For the same compound, the Ka in data set [3] is recorded as 8.68 ×10⁵ /M.
The like results for `CN1C(=O)C(=CNNc2ccccc2)C(=O)N(C)C1=O` were, in that order, 97%, 168%, 57% and 1.53 ×10⁷ /M.
Regarding `CN1C(=O)C(=C(Nc2ccccc2N)c2ccccc2)C(=O)N(C)C1=O`, the Activity in the data set with DC3F/ADR [1] came out at 144%; with DC3F/ADR [2], 135%; in the data set on DC3F/ADR [4], 42%. For the same compound, in data set [3], the Ka came out at 2.41 ×10⁴ /M.
Regarding `CN1C(=O)C(=CNc2ccccc2O)C(=O)N(C)C1=O`, the Activity was 114% in the data set on DC3F/ADR [1], 95% with DC3F/ADR [2] and 42% in the data set with DC3F/ADR [4]. The compound also returned a Ka in data set [3] of 5.76 ×10⁵ /M.

The record behind these values is ChEMBL document CHEMBL1154883, “Synthesis of highly functionalized barbituric acids and study of their interactions with p-glycoprotein and Mg2+--potential candidates for multi drug resistance modulation” (Eur J Med Chem, 2010).
